# PAX8 inh HTS: lowers PAX8-driven luciferase in RMG-I cells. RMG-I TPO-luciferase reporter, SteadyGlo, 24 h. inhibition, % at 12.6 µM. hit rate 1.2% among 360,000. AID 652154;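 active = mean replicate inhibition at least 60% with every replicate also reaching 60%; inconclusive = only one of the two criteria is met; inactive = mean below 60% and not all replicates reaching 60%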;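 note: luciferase light reporting Pax8 driven TPO promoter activity; plate controls were median of neutral control wells for no effect and mitoxantrone controls for full effect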
# XiGFP reactiv: activators of X-chromosome reactivation in mouse fibroblasts. XiGFP mouse fibroblasts, % GFP-positive cells imaging, 3 d; cells co-treated with 5-aza-dC sensitizer; scaled so ellipticine positive control = 100%. activation, % at 7.58 µM. hit rate 0.055% among 360,000. AID 743238;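 active = mean normalized replicate activation at least 10% and every replicate at or above 10%; inconclusive = only one of the two criteria met; inactive = mean below 10% and not all replicates reach 10%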;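 note: 0% = median of on-plate neutral control wells and 100% = ellipticine 6 µM median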
#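 System: 68-5-11 XiGFP fibroblast line; Timing: 3 days compound exposure; Compound dosing: one concentration, pinned; Benchmarks: positive control ellipticine, 6 µM final; Buffer or medium: DMEM containing 5-aza-dC.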
# INS-1E GSIS act: GLuc luminescence reporter in INS-1E cells, primary screen for activators of glucose-dependent secretion of insulin | INS-1E GLuc reporter insulin secretion, 2-3 h | activation, % at 16.6 µM | hit rate 0.61% among 370,000 | AID 743287;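 active = lowest replicate activation of at least 40%, so every replicate reaches that level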;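 note: 0% = median of neutral control wells and 100% = median of IBMX positive control wells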
# MLL AF4-AF9 inh: blocks AF4 peptide binding to human AF9. AID 651704. inhibition, % at 10 µM. P42568. AlphaScreen, biotin-AF4 peptide binding to FLAG-AF9. hit rate 0.47% among 350,000;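 active = every replicate reaching a set inhibition limit, whatever the replicate mean, cut at about 25% in these data; inconclusive = mean inhibition reaches that limit but some replicates miss it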;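 note: 0% = plate neutral control median and 100% = total signal loss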
# Target sequence (P42568 whole entry, looked up): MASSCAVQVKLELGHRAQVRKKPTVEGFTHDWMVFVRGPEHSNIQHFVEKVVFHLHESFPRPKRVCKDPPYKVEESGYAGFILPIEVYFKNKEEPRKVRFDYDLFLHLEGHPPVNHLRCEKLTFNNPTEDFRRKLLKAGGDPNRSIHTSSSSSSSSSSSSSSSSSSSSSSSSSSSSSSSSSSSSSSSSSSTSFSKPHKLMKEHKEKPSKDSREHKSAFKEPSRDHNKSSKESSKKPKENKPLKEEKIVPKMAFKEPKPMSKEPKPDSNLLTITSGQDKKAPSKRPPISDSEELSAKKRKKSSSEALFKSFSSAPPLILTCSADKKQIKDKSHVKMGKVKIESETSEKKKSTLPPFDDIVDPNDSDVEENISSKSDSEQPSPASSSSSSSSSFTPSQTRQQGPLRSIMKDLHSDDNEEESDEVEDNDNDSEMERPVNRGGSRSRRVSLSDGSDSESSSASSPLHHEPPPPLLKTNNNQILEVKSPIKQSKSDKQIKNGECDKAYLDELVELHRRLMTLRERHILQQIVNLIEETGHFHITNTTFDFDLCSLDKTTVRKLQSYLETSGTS
# EWS-Fli block: blocks EWS/Fli oncoprotein-driven transcription. A673 NR0B1-luciferase reporter, viability-normalised. hit rate 0.67% among 350,000. inhibition, % at 12.6 µM;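 active = mean inhibition of at least 50% after viability correction, with every replicate also passing that limit; inconclusive = mean reaches 50% but only one of two replicates passes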;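 note: firefly luciferase signal divided by Alamar Blue viability fluorescence both relative to DMSO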
# PGC1a acetyl inh: lowers PGC1a acetylation signal in U2OS cells; hit rate 0.17% among 350,000; AlphaScreen anti-acetyl-lysine; with virally co-expressed GCN5 acetyltransferase; AID 651687; inhibition, % at 15.6 µM;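 active = every replicate shows inhibition of at least 40%; inconclusive = mean inhibition at least 40% but some replicate below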;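 note: 0% = neutral control wells and 100% = positive control wells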
# Active calls of the source: *; u = inconclusive; x = no result shown; ! = not active in a repeat. Most compounds without a hit are left out; they make up all but 2.1% or so of the library.
SMILES,PAX8 inh HTS,XiGFP reactiv,INS-1E GSIS act,MLL AF4-AF9 inh,EWS-Fli block,PGC1a acetyl inh
COc1ccc(CN(C)C[C@@H]2OCCCC[C@@H](C)Oc3ccc(NC(=O)Nc4ccc(F)cc4)cc3C(=O)N([C@H](C)CO)C[C@H]2C)cc1,73*,-1,-16,13,8,-30
C[C@@H]1CCCCO[C@@H](CN(C)S(=O)(=O)c2cccs2)[C@H](C)CN([C@@H](C)CO)C(=O)c2cc(NS(=O)(=O)c3ccc(Cl)cc3)ccc2O1,70*,0,-1,-1,-2,-13
COc1cccc(C#Cc2ccc([C@@H]3[C@@H](CO)N(C(=O)C4CCC4)[C@H]3C#N)cc2)c1,70*,0,4,2,3,-24
O=C(C[C@H]1C[C@H]2c3cc(NC(=O)c4cccnc4)ccc3O[C@H]2[C@H](CO)O1)NCc1ccccc1F,1,0,-9,-1,4,-6
COc1ccc(C(=O)N(C)Cc2cnn(Cc3ccccc3)c2)cc1S(=O)(=O)N1CCOCC1,39,0,-15,-8,62*,-7
Cc1noc(C)c1S(=O)(=O)Nc1ccc2c(c1)CC(=O)N([C@@H](C)CO)C[C@H](C)[C@H](CN(C)Cc1ccncc1)O2,-12,0,17,-2,-2,5
CCN1CCN(c2ccc(S(=O)(=O)N3CCCCC3)cc2NC(=O)c2ccc([N+](=O)[O-])s2)CC1,x,1,-45,29*,45,6
C[C@@H]1CN([C@H](C)CO)C(=O)c2c(c3ccccc3n2C)-c2ccccc2CO[C@@H]1CN(C)S(=O)(=O)c1ccc(Cl)cc1,x,-1,-4,5,22,-8
CC(C)NC(=O)Nc1ccc2c(c1)C(=O)N([C@@H](C)CO)C[C@H](C)[C@@H](CN(C)Cc1ccc(Cl)c(Cl)c1)OCCCC[C@H](C)O2,34,x,x,8,13,-5
CCC(=O)NC(c1ccc(C)cc1)c1ccc2cccnc2c1O (centres undefined),92*,1,x,0,32,14
CC(C)(C)[S@@](=O)N1Cc2cc(C(=O)NCCc3ccncc3)nc(-c3cccc(-c4ccncc4)c3)c2[C@H]1CCO,4,1,-10,-2,12,7
CCCN1[C@@H]2c3ccc(-c4cccnc4)c(=O)n3C[C@@H]2[C@@H](CO)[C@@H]1C(=O)NCCN1CCCC1,-20,0,-4,-1,-21,-8
O=C(N/N=C/c1ccc(Br)s1)c1ccc([N+](=O)[O-])cc1,11,97*,-3,-1,50,-12
O=C(CN1C(=O)c2ccccc2S1(=O)=O)c1ccc2c(c1)OCCO2,105*,0,-10,x,86*,-7
COC(=O)C[C@H]1C[C@@H]2c3cc(NC(=O)C4CCC4)ccc3O[C@@H]2[C@@H](CO)O1,-2,0,0,-2,-4,10
CCCCc1c(-c2ccccc2OC)ncn1C(C)c1ccccc1 (centres undefined),10,0,92*,12,16,x
Cc1ccc(S(=O)(=O)N[C@@H]2C=C[C@@H](CC(=O)NCCN3CCCCC3)O[C@H]2CO)cc1,-1,0,3,2,-4,-10
O=C(CCCCCN1C(=O)c2ccccc2C1=O)Nc1ccccc1,x,x,x,x,x,2
COc1cc(C2c3cc4c(cc3OC(NNC(N)=O)C2C)OCO4)cc(OC)c1OC (centres undefined),75*,1,5,1,54*,-16
COc1ccc(COCC23N=C4SCC(=O)N4[C@H](c4ccccc4O2)[C@H]3CO)cc1,0,x,x,-2,-8,4
COc1ccc2c3c([nH]c2c1)[C@H](CO)N(CC1CCOCC1)CC31CN(C(=O)C2CCOCC2)C1,4,0,5,2,-12,x
N#C/C(=N/Nc1ccc(OC(F)(F)F)cc1)C(N)=S,81*,0,-6,9,-35,0
COc1ccc(S(=O)(=O)Nc2ccc3c(c2)C(=O)N([C@@H](C)CO)C[C@H](C)[C@@H](CN(C)C(=O)Nc2ccc(C(F)(F)F)cc2)OCCCC[C@H](C)O3)cc1,65*,0,3,0,10,9
COc1ccc(C2CC(c3ccccc3O)=NN2C(=O)c2ccccc2)cc1OC (centres undefined),9,0,-13,41*,7,5
Cc1noc(C)c1NC(=O)N(C)C[C@H]1Oc2c(NC(=O)C3CCCCC3)cccc2C(=O)N([C@H](C)CO)C[C@@H]1C,-14,-1,41*!,-2,-3,3
SMILES,PAX8 inh HTS,XiGFP reactiv,INS-1E GSIS act,MLL AF4-AF9 inh,EWS-Fli block,PGC1a acetyl inh
COC(=O)Cn1c(Cc2ccccc2)nc2ccccc21,-8,0,11,-4,-2,-5
CCN(CC)CCOC(=O)c1ccc(N/C=C(/C#N)c2nc(-c3cccc(OC)c3)cs2)cc1,-8,0,x,-1,20,3
Cc1ccc(S(=O)(=O)N(C)C[C@H]2Oc3ccc(NC(=O)Nc4ccc5c(c4)OCO5)cc3CC(=O)N([C@H](C)CO)C[C@@H]2C)cc1,15,0,9,3,10,-13
CC(=O)N(C)C[C@H]1Oc2ncc(C#Cc3ccccc3F)cc2C(=O)N([C@H](C)CO)C[C@@H]1C,x,0,-1,-2,-1,3
COc1cccc(C#Cc2ccc([C@@H]3[C@@H](C#N)N(C(=O)C4CCC4)[C@H]3CO)cc2)c1,24,0,-2,1,6,-10
CCOc1ccc(C(=O)O/N=C(\N)c2ccccn2)cc1OCC,-139,0,87*,-2,x,x

# Bioassay records as filed in PubChem.
